The source made the active and inactive calls. The rule behind the calls is not given here.
Assays:
Format in all cases: functional, organism-based
Klebsiella pneumoniae [1] = assay: Reduction of OmpK35 expression in Klebsiella pneumoniae M expressing CTX-M15 at 4 times MIC concentration by RT-PCR analysis
Outline: (§1)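 K. pneumoniae M strains, with or without CTX-M, were selected for 18 h at 37°C on Trypticase soy agar with ertapenem at four times the MIC. ompK35 (222-bp amplicon) and ompK36 (202-bp amplicon) transcripts were measured by real-time RT-PCR before and after selection; a 193-bp 16S rRNA amplicon was also amplified. Copy numbers were derived from the slopes of calibration curves made with serially diluted cDNA from in vitro RNA standards.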

Escherichia coli [2] = assay: Reduction of OmpF expression in Escherichia coli Wi expressing CTX-M2 at 4 times MIC concentration by RT-PCR analysis
Outline: (§2)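 Ertapenem-decreased-susceptibility mutants of E. coli Wi transformants were selected overnight (18 h, 37°C) on Trypticase soy agar containing ertapenem at fourfold the MIC. omp gene transcripts were quantified by real-time RT-PCR in isolates before and after selection. Calibration curves came from serially diluted cDNA of in vitro-obtained RNA standards for each gene, and copy numbers were compared using the curve slopes.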

Escherichia coli [3] = assay: Reduction of OmpC expression in Escherichia coli Wi expressing CTX-M15 at 4 times MIC concentration by RT-PCR analysis; outline: as §2
Klebsiella pneumoniae [4] = assay: Reduction of OmpK36 expression in Klebsiella pneumoniae M expressing CTX-M2 at 4 times MIC concentration by RT-PCR analysis; outline: as §1
Escherichia coli [5] = assay: Reduction of OmpC expression in Escherichia coli Wi expressing CTX-M2 at 4 times MIC concentration by SDS-PAGE analysis
Klebsiella pneumoniae [6] = assay: Reduction of OmpK36 expression in Klebsiella pneumoniae M expressing CTX-M9 at 4 times MIC concentration by SDS-PAGE analysis
Klebsiella pneumoniae [7] = assay: Reduction of OmpK35 expression in Klebsiella pneumoniae M expressing CTX-M2 at 4 times MIC concentration by RT-PCR analysis; outline: as §1
Klebsiella pneumoniae [8] = assay: Reduction of OmpK35 expression in Klebsiella pneumoniae M expressing CTX-M9 at 4 times MIC concentration by RT-PCR analysis; outline: as §1
Klebsiella pneumoniae [9] = assay: Reduction of OmpK36 expression in Klebsiella pneumoniae M expressing CTX-M15 at 4 times MIC concentration by SDS-PAGE analysis
Escherichia coli [10] = assay: Reduction of OmpC expression in Escherichia coli Wi expressing CTX-M15 at 4 times MIC concentration by SDS-PAGE analysis
Escherichia coli [11] = assay: Antibacterial activity against Escherichia coli Wi expressing CTX-M9
Klebsiella pneumoniae [12] = assay: Reduction of OmpK36 expression in wild type Klebsiella pneumoniae M at 4 times MIC concentration by SDS-PAGE analysis
Escherichia coli [13] = assay: Reduction of OmpC expression in Escherichia coli Wi expressing CTX-M9 at 4 times MIC concentration by SDS-PAGE analysis
Klebsiella pneumoniae [14] = assay: Reduction of OmpK36 expression in Klebsiella pneumoniae M expressing CTX-M15 at 4 times MIC concentration by RT-PCR analysis; outline: as §1
Escherichia coli [15] = assay: Antibacterial activity against Escherichia coli Wi expressing CTX-M2
Klebsiella pneumoniae [16] = assay: Reduction of OmpK36 expression in Klebsiella pneumoniae M expressing CTX-M9 at 4 times MIC concentration by RT-PCR analysis; outline: as §1
Escherichia coli [17] = assay: Reduction of OmpF expression in Escherichia coli Wi expressing CTX-M15 at 4 times MIC concentration by RT-PCR analysis; outline: as §2
Klebsiella pneumoniae [18] = assay: Antibacterial activity against Klebsiella pneumoniae M expressing CTX-M3
Escherichia coli [19] = assay: Reduction of OmpC expression in Escherichia coli Wi expressing CTX-M9 at 4 times MIC concentration by RT-PCR analysis; outline: as §2
Klebsiella pneumoniae [20] = assay: Reduction of OmpK36 expression in Klebsiella pneumoniae M expressing CTX-M3 at 4 times MIC concentration by SDS-PAGE analysis
Escherichia coli [21] = assay: Reduction of OmpC expression in Escherichia coli Wi expressing CTX-M2 at 4 times MIC concentration by RT-PCR analysis; outline: as §2
Klebsiella pneumoniae [22] = assay: Antibacterial activity against Klebsiella pneumoniae M expressing CTX-M15
Escherichia coli [23] = assay: Reduction of OmpF expression in Escherichia coli Wi expressing CTX-M9 at 4 times MIC concentration by RT-PCR analysis; outline: as §2
Escherichia coli [24] = assay: Reduction of OmpC expression in Escherichia coli Wi expressing CTX-M3 at 4 times MIC concentration by RT-PCR analysis; outline: as §2
Klebsiella pneumoniae [25] = assay: Reduction of OmpK36 expression in Klebsiella pneumoniae M expressing CTX-M2 at 4 times MIC concentration by SDS-PAGE analysis
Escherichia coli [26] = assay: Reduction of OmpF expression in Escherichia coli Wi expressing CTX-M3 at 4 times MIC concentration by RT-PCR analysis; outline: as §2
Klebsiella pneumoniae [27] = assay: Reduction of OmpK36 expression in wild type Klebsiella pneumoniae M at 4 times MIC concentration by RT-PCR analysis; outline: as §1
Klebsiella pneumoniae [28] = assay: Reduction of OmpK36 expression in Klebsiella pneumoniae M expressing CTX-M3 at 4 times MIC concentration by RT-PCR analysis; outline: as §1
Klebsiella pneumoniae [29] = assay: Antibacterial activity against Klebsiella pneumoniae M expressing CTX-M9
Klebsiella pneumoniae [30] = assay: Antibacterial activity against Klebsiella pneumoniae M expressing CTX-M2
Klebsiella pneumoniae [31] = assay: Reduction of OmpK35 expression in Klebsiella pneumoniae M expressing CTX-M3 at 4 times MIC concentration by RT-PCR analysis; outline: as §1
Escherichia coli [32] = assay: Antibacterial activity against Escherichia coli Wi expressing CTX-M15
Escherichia coli [33] = assay: Reduction of OmpC expression in Escherichia coli Wi expressing CTX-M3 at 4 times MIC concentration by SDS-PAGE analysis
Escherichia coli [34] = assay: Antibacterial activity against Escherichia coli Wi expressing CTX-M3

C[C@@H](O)[C@H]1C(=O)N2C(C(=O)O)=C(S[C@@H]3CN[C@H](C(=O)Nc4cccc(C(=O)O)c4)C3)[C@H](C)[C@H]12
Activity (Klebsiella pneumoniae [1]): Active
Activity (Escherichia coli [2]): Active
Activity (Escherichia coli [3]): Active
Activity (Klebsiella pneumoniae [4]): Active
Activity (Escherichia coli [5]): Active
Activity (Klebsiella pneumoniae [6]): Active
Activity (Klebsiella pneumoniae [7]): Active
Activity (Klebsiella pneumoniae [8]): Active
Activity (Klebsiella pneumoniae [9]): Active
Activity (Escherichia coli [10]): Active
Activity (Escherichia coli [11]): inactive
Activity (Klebsiella pneumoniae [12]): Active
Activity (Escherichia coli [13]): Active
Activity (Klebsiella pneumoniae [14]): Active
Activity (Escherichia coli [15]): inactive
Activity (Klebsiella pneumoniae [16]): Active
Activity (Escherichia coli [17]): Active
Activity (Klebsiella pneumoniae [18]): inactive
Activity (Escherichia coli [19]): Active
Activity (Klebsiella pneumoniae [20]): Active
Activity (Escherichia coli [21]): Active
Activity (Klebsiella pneumoniae [22]): inactive
Activity (Escherichia coli [23]): Active
Activity (Escherichia coli [24]): Active
Activity (Klebsiella pneumoniae [25]): Active
Activity (Escherichia coli [26]): Active
Activity (Klebsiella pneumoniae [27]): Active
Activity (Klebsiella pneumoniae [28]): Active
Activity (Klebsiella pneumoniae [29]): inactive
Activity (Klebsiella pneumoniae [30]): inactive
Activity (Klebsiella pneumoniae [31]): Active
Activity (Escherichia coli [32]): inactive
Activity (Escherichia coli [33]): Active
Activity (Escherichia coli [34]): inactive
